Reference: ChEMBL document CHEMBL1154607, “Searching for new cures for tuberculosis: design, synthesis, and biological evaluation of 2-methylbenzothiazoles” (J Med Chem, 2009)
In brackets after ≈: the same amount, converted by molar mass.

Legend:
[1] = test system: Leishmania donovani; assay: Antimicrobial activity against Leishmania donovani MHOM/ET/67/L82 axenic amastigote forms; format: functional, organism-based
[2] = test system: Trypanosoma brucei rhodesiense; assay: Antimicrobial activity against Trypanosoma brucei rhodesiense STIB 900 trypomastigote forms; format: functional, organism-based
[3] = test system: Trypanosoma cruzi; assay: Antimicrobial activity against Trypanosoma cruzi Tulahuen C2C4 amastigote forms infected in rat L6 cells; format: functional, organism-based
[4] = test system: Mycobacterium tuberculosis; assay: Antimycobacterial activity against Mycobacterium tuberculosis H37Rv after 7 days by microplate alamar blue assay; format: functional; settings: 168 h
Outline: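 M. tuberculosis H37Rv growth inhibition was read by microplate Alamar blue assay (MABA). The value is reported as the minimum inhibitory concentration (MIC), in μM.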

[5] = test system: Plasmodium falciparum; assay: Antimicrobial activity against chloroquine and pyrimethamine-resistant Plasmodium falciparum K1 in erythrocytes; format: functional, organism-based
[6] = Cytotoxicity against african green monkey Vero cells after 72 hrs; format: cell-based; settings: chlorocebus sabaeus, read-out: MIC
Outline: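 Toxicity was tested in Vero cells, and the value is reported as IC50 in μM.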

Compound	IC50 [1] [µM]	IC50 [2] [µM]	IC50 [3] [µM]	MIC [4] [µM]	IC50 [5] [µM]	MCC at 72 h [6] [µM]
Cc1nc2cc(OCc3cc(C(=O)N[C@H](C(=O)O)c4ccccc4)no3)ccc2s1	32.3	89.5	> 90	> 128	> 5	
COC(=O)[C@@H](NC(=O)c1cc(COc2ccccc2)on1)c1ccccc1	13.5	> 90	45.9	3.5 (≈ 1.28 µg/mL)	> 5	> 128
COC(=O)[C@@H](NC(=O)c1cc(COc2ccc3sc(C)nc3c2)on1)c1ccccc1	27.5	74.2	> 90	1.4 (≈ 0.612 µg/mL)	3.97	> 128
COC(=O)c1ccccc1NC(=O)c1cc(COc2ccc3sc(C)nc3c2)on1				30.2 (≈ 12.8 µg/mL)		> 128
Cc1nc2cc(OCc3cc(C(=O)N[C@H](C(=O)NO)c4ccccc4)no3)ccc2s1	3.25	0.415	6.2	> 128	1.82	
CCOC(=O)c1cc(COc2ccc3sc(C)nc3c2)on1				> 128		
Cc1nc2cc(OCc3cc(C(=O)N4CCOCC4)no3)ccc2s1				> 128		
COC(=O)[C@@H](NC(=O)c1cc(COc2ccc3sc(-c4cccc(C(F)(F)F)c4)nc3c2)on1)c1ccccc1				59.5 (≈ 33.8 µg/mL)		
O=C(Cn1ccnc1[N+](=O)[O-])NCc1ccccc1 [BENZNIDAZOLE]			0.521			
COC(=O)[C@@H](NC(=O)c1nc(COc2ccc3sc(C)nc3c2)cs1)c1ccccc1	4.44	37.5	14.5	62.5 (≈ 28.3 µg/mL)	4.86	
COC(=O)[C@H](CC(C)C)NC(=O)c1cc(COc2ccc3sc(C)nc3c2)on1	2.79	18.7	12.3	3.8 (≈ 1.59 µg/mL)	4.57	> 128
Cc1nc2cc(OCc3cc(C(=O)N[C@H](C(=O)NNC(=O)c4ccncc4)c4ccccc4)no3)ccc2s1				47.5 (≈ 25.8 µg/mL)		
COC(=O)[C@@H](NC(=O)c1cc(COc2ccc3sc(C)nc3c2)on1)c1ccc(OC)cc1				12.2 (≈ 5.7 µg/mL)		> 128
CO[C@H]1/C=C/O[C@@]2(C)Oc3c(C)c(O)c4c(O)c(c(/C=N/N5CCN(C)CC5)c(O)c4c3C2=O)NC(=O)/C(C)=C\C=C\[C@H](C)[C@H](O)[C@@H](C)[C@@H](O)[C@@H](C)[C@H](OC(C)=O)[C@@H]1C [RIFAMPIN]				0.1 (≈ 0.0823 µg/mL)		127
COC(=O)[C@@H](NC(=O)c1cc(COc2ccc3sc(C)nc3c2)on1)c1ccc(O)cc1	4.48	88.9	26.4	15.4 (≈ 6.98 µg/mL)	2.5	> 128
Cc1nc2cc(OCc3cc(C(=O)N4CCN(C)CC4)no3)ccc2s1				> 128		> 128
COC(=O)[C@@H](NC(=O)c1cc(COc2cccc3sc(C)nc23)on1)c1ccccc1	4.12	> 90	18.8	7.4 (≈ 3.24 µg/mL)	> 5	> 128
NNC(=O)c1ccncc1 [ISONIAZID]				0.5 (≈ 0.0686 µg/mL)		> 128
COC(=O)[C@@H](NC(=O)c1cc(COc2ccc3sc(C)nc3c2)on1)c1ccccc1Cl				15.5 (≈ 7.31 µg/mL)		> 128

Compound	IC50 [1] [µM]	IC50 [2] [µM]	IC50 [3] [µM]	MIC [4] [µM]	IC50 [5] [µM]	MCC at 72 h [6] [µM]
COC(=O)[C@@H](NC(=O)c1cc(COc2nc3ccccc3s2)on1)c1ccccc1	4.99	88.6	26.8	15.2 (≈ 6.44 µg/mL)	> 5	> 128
COC(=O)[C@H](Cc1ccccc1)NC(=O)c1cc(COc2ccc3sc(C)nc3c2)on1				14.4 (≈ 6.5 µg/mL)		> 128
COC(=O)[C@H](CCSC)NC(=O)c1cc(COc2ccc3sc(C)nc3c2)on1				3.7 (≈ 1.61 µg/mL)		> 128
COC(=O)[C@@H](NC(=O)c1cc(CSc2nc3ccccc3s2)on1)c1ccccc1	6.03	88.9	16.9	13 (≈ 5.71 µg/mL)	> 5	> 128
Cc1nc2cc(OCc3cc(C(=O)N4CCCCC4)no3)ccc2s1				120 (≈ 42.7 µg/mL)		
CCCCCCCCCCCCCCCCOP(=O)([O-])OCC[N+](C)(C)C [MILTEFOSINE]	0.142					
COC(=O)[C@@H](NC(=O)c1cc(COc2ccc3sc(C)nc3c2)on1)C(C)C				> 128		
CCN(CC)C(=O)c1cc(COc2ccc3sc(C)nc3c2)on1				> 128		
Cc1nc2cc(OCc3cc(C(=O)O)no3)ccc2s1				> 128		
COC(=O)[C@H](NC(=O)c1cc(COc2ccc3sc(C)nc3c2)on1)c1ccccc1	22.3	89.5	37.5	1.9 (≈ 0.831 µg/mL)	3.33	> 128
COC(=O)[C@@H](NC(=O)c1ccc2sc(C)nc2c1)c1ccccc1				13 (≈ 4.43 µg/mL)		> 128
Cc1nc2cc(OCc3cc(C(=O)NCc4ccccc4)no3)ccc2s1	8.8	86.9	> 90	> 128	3.43	
Cc1nc2cc(OCc3cc(C(=O)NO)no3)ccc2s1	6.06	1.85	15.9	> 128	2.76	
Cc1nc2cc(OCc3cc(C(=O)N(C)C)no3)ccc2s1				> 128		
Cc1nc2cc(OCc3cc(C(=O)N[C@H](CO)c4ccccc4)no3)ccc2s1	> 90	31.2	> 90	> 128	2.56	
Cc1nc2cc(OCc3cc(C(=O)NNC(=O)c4ccncc4)no3)ccc2s1	> 90	38	> 90	4.4 (≈ 1.8 µg/mL)	> 5	> 128
COC(=O)[C@@H](NC(=O)c1cc(C)on1)c1ccccc1	56.3	> 90	> 90	37 (≈ 10.1 µg/mL)	> 5	> 128
Cc1nc2cc(OCc3cc(C(=O)N4CCNCC4)no3)ccc2s1				> 128		
Cc1nc2cc(OCc3cc(C(=O)N4CCCCO4)no3)ccc2s1				7.8 (≈ 2.8 µg/mL)		
